Assay results: ChEMBL document CHEMBL3259675, “Novel N-substituted sophoridinol derivatives as anticancer agents” (Eur J Med Chem, 2014)

Assays:
HepG2 [1] = assay: Antiproliferative activity against human HepG2 cells assessed as growth inhibition at 10 ug/ml after 48 hrs by MTT assay; format: functional; details: HepG2, 48 h
Procedure, shortened: (§1)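 Cell lines from ATCC, grown in MEM-EBSS with 10% FBS and 1% penicillin-streptomycin at 37 °C, 5% CO2. Seeded at 4000 cells/well, left 24 h, then exposed to a concentration series for 48 h. Growth read by MTT. Percent inhibition was computed at each concentration and IC50 derived from it. Triplicate determinations, reported as mean SD.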

[2] = Antiproliferative activity against human U87 cells assessed as growth inhibition after 48 hrs by MTT assay; format: functional, cell-based, U-87MG ATCC; details: U-87 MG; procedure, shortened: as §1
[3] = AUC (0 to time) in Sprague-Dawley rat at 25 mg/kg, ig administered as single dose; format: ADME, organism-based; set-up: dose 25 mg/kg, route intragastric; details: plasma, po
Procedure, shortened: (§2)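 Single dose given to three male rats per study, by oral gavage or intravenous injection. AUC was derived by non-compartmental analysis, n = 3.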

Mus musculus [4] = assay: Toxicity in mouse assessed as body weight at 250 to 1000 mg/kg, ig; format: organism-based; set-up: dose 250-1000 mg/kg, route intragastric; details: in vivo, po
[5] = Cmax in Sprague-Dawley rat at 25 mg/kg, ig administered as single dose; format: ADME, organism-based; set-up: dose 25 mg/kg, route intragastric; details: in vivo, po
Procedure, shortened: (§3)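 Male rats, 3 per study, each given a single dose of 25 mg/kg orally (ig) or 5 mg/kg iv. PK parameters from non-compartmental analysis. Oral bioavailability calculated from the ig and iv data.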

HCT-116 = assay: Antiproliferative activity against human HCT116 cells assessed as growth inhibition after 48 hrs by MTT assay; format: functional, cell-based; details: HCT-116, 48 h; procedure, shortened: as §1
[6] = Half life in Sprague-Dawley rat at 25 mg/kg, ig administered as single dose; format: ADME, organism-based; set-up: dose 25 mg/kg, route intragastric; details: in vivo, po; procedure, shortened: as §3
Mus musculus [7] = assay: Toxicity in mouse at 250 to 1000 mg/kg, ig; format: organism-based; set-up: dose 250-1000 mg/kg, route intragastric; details: in vivo, po
Procedure, shortened: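 Single-dose toxicity in mice: compound given intragastrically at 250, 500 or 1000 mg/kg, with deaths monitored.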

MCF7 = assay: Antiproliferative activity against human MCF7 cells assessed as growth inhibition after 48 hrs by MTT assay; format: functional, cell-based; details: MCF7, 48 h; procedure, shortened: as §1
[8] = AUC (0 to time) in Sprague-Dawley rat at 5 mg/kg, iv administered as single dose; format: ADME, organism-based; set-up: dose 5 mg/kg, route intravenous; details: plasma; procedure, shortened: as §2
[9] = Mean residence time in Sprague-Dawley rat at 25 mg/kg, ig administered as single dose; format: ADME, organism-based; set-up: dose 25 mg/kg, route intragastric; details: in vivo, po; procedure, shortened: as §3
HepG2 [10] = assay: Antiproliferative activity against human HepG2 cells assessed as growth inhibition after 48 hrs by MTT assay; format: functional, cell-based; details: HepG2, 48 h; procedure, shortened: as §1
[11] = Tmax in Sprague-Dawley rat at 25 mg/kg, ig administered as single dose; format: ADME, organism-based; set-up: dose 25 mg/kg, route intragastric; details: in vivo, po; procedure, shortened: as §3
[12] = Tmax in Sprague-Dawley rat at 5 mg/kg, iv administered as single dose; format: ADME, organism-based; set-up: dose 5 mg/kg, route intravenous; details: in vivo; procedure, shortened: as §3
[13] = Oral bioavailability in Sprague-Dawley rat at 25 mg/kg administered as single dose; format: ADME, organism-based; details: in vivo; procedure, shortened: as §3
HepG2 [14] = assay: Cell cycle arrest in human HepG2 cells assessed as accumulation at G0/G1 phase at 10 ug/ml after 24 hrs by FACS flow cytometric analysis (reference value: 4.1 %); format: functional; details: HepG2, 24 h
Procedure, shortened: (§4)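 HepG2 cells exposed to 0, 2.5, 5 or 10 µg/ml for 24 h, then harvested. Fixed in 70% ethanol and held at −20 °C. Cell-cycle distribution determined by flow cytometry, with untreated cells as control.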

KB = assay: Antiproliferative activity against human KB cells assessed as growth inhibition after 48 hrs by MTT assay; format: functional, cell-based; procedure, shortened: as §1
NCI-H1299 = assay: Antiproliferative activity against human NCI-H1299 cells assessed as growth inhibition after 48 hrs by MTT assay; format: functional, cell-based; details: NCI-H1299, 48 h; procedure, shortened: as §1
[15] = Mean residence time in Sprague-Dawley rat at 5 mg/kg, iv administered as single dose; format: ADME, organism-based; set-up: dose 5 mg/kg, route intravenous; details: in vivo; procedure, shortened: as §3
[16] = Cmax in Sprague-Dawley rat at 5 mg/kg, iv administered as single dose; format: ADME, organism-based; set-up: dose 5 mg/kg, route intravenous; details: in vivo; procedure, shortened: as §3
HepG2 [17] = assay: Cell cycle arrest in human HepG2 cells assessed as accumulation at G0/G1 phase at 5 ug/ml after 24 hrs by FACS flow cytometric analysis (reference value: 4.1 %); format: functional; details: HepG2, 24 h; procedure, shortened: as §4
HepG2 [18] = assay: Cell cycle arrest in human HepG2 cells assessed as accumulation at G0/G1 phase at 2.5 ug/ml after 24 hrs by FACS flow cytometric analysis (reference value: 4.1 %); format: functional; details: HepG2, 24 h; procedure, shortened: as §4
[19] = Half life in Sprague-Dawley rat at 5 mg/kg, iv administered as single dose; format: ADME, organism-based; set-up: dose 5 mg/kg, route intravenous; details: in vivo; procedure, shortened: as §3

CCCCN1C[C@H]2CCCN3CCC[C@@H]([C@H]23)[C@H]1CCCCO
inhibition at 10 µg/mL (HepG2 [1]): 19.7%

CC(C)(C)CN1C[C@H]2CCCN3CCC[C@@H]([C@H]23)[C@H]1CCCCO
inhibition at 10 µg/mL (HepG2 [1]): 95.7%

CC(C)CN1C[C@H]2CCCN3CCC[C@@H]([C@H]23)[C@H]1CCCCO
inhibition at 10 µg/mL (HepG2 [1]): 9.1%

OCCCC[C@@H]1[C@H]2CCCN3CCC[C@H](CN1Cc1ccccc1)[C@@H]23
inhibition at 10 µg/mL (HepG2 [1]): 18.7%

Cc1ccc(CN2C[C@H]3CCCN4CCC[C@@H]([C@H]34)[C@H]2CCCCO)cc1
inhibition at 10 µg/mL (HepG2 [1]): 17.8%

OCCCC[C@@H]1[C@H]2CCCN3CCC[C@H](CN1Cc1ccccc1F)[C@@H]23
inhibition at 10 µg/mL (HepG2 [1]): 30.9%

OCCCC[C@@H]1[C@H]2CCCN3CCC[C@H](CN1Cc1cccc(F)c1)[C@@H]23
inhibition at 10 µg/mL (HepG2 [1]): 24.3%

OCCCC[C@@H]1[C@H]2CCCN3CCC[C@H](CN1Cc1ccc(F)cc1)[C@@H]23
inhibition at 10 µg/mL (HepG2 [1]): 35.7%

OCCCC[C@@H]1[C@H]2CCCN3CCC[C@H](CN1Cc1ccccc1Cl)[C@@H]23
inhibition at 10 µg/mL (HepG2 [1]): 88.1%

OCCCC[C@@H]1[C@H]2CCCN3CCC[C@H](CN1Cc1ccc(Cl)cc1)[C@@H]23
IC50 [2]: 4.52 µM | AUC [3]: 18.6 µM·h | Activity (Mus musculus [4]): Non-toxic | Cmax [5]: 5.25 µM | IC50 (HCT-116): 10.6 µM | half-life [6]: 3.87 h | Activity (Mus musculus [7]): Non-toxic | IC50 (MCF7): 5.73 µM | AUC [8]: 20.5 µM·h | MRT [9]: 3.28 h | IC50 (HepG2 [10]): 9.37 µM | Tmax [11]: 0.66 h | Tmax [12]: 0.25 h | bioavailability [13]: 18% | inhibition at 10 µg/mL (HepG2 [14]): 3.3% | IC50 (KB): 19.7 µM | IC50 (NCI-H1299): 5.55 µM | MRT [15]: 2.39 h | Cmax [16]: 3.43 µM | inhibition at 10 µg/mL (HepG2 [1]): 87.7% | inhibition at 5 µg/mL (HepG2 [17]): 3.3% | inhibition at 2.5 µg/mL (HepG2 [18]): 4.1% | half-life [19]: 4.46 h

OCCCC[C@@H]1[C@H]2CCCN3CCC[C@H](CN1Cc1ccncc1)[C@@H]23
inhibition at 10 µg/mL (HepG2 [1]): 1.2%

OCCCC[C@@H]1[C@H]2CCCN3CCC[C@H](CN1Cc1ccco1)[C@@H]23
inhibition at 10 µg/mL (HepG2 [1]): 33.2%

OCCCC[C@@H]1[C@H]2CCCN3CCC[C@H](CN1CCc1ccccc1)[C@@H]23
inhibition at 10 µg/mL (HepG2 [1]): 34.6%

CCOCCCC[C@@H]1[C@H]2CCCN3CCC[C@H](CN1Cc1ccccc1)[C@@H]23
inhibition at 10 µg/mL (HepG2 [1]): 2.1%

COCCCC[C@@H]1[C@H]2CCCN3CCC[C@H](CN1Cc1ccc(F)cc1)[C@@H]23
inhibition at 10 µg/mL (HepG2 [1]): 6.8%

CCOCCCC[C@@H]1[C@H]2CCCN3CCC[C@H](CN1Cc1ccc(F)cc1)[C@@H]23
inhibition at 10 µg/mL (HepG2 [1]): 5.1%

COCCCC[C@@H]1[C@H]2CCCN3CCC[C@H](CN1Cc1ccc(Cl)cc1)[C@@H]23
inhibition at 10 µg/mL (HepG2 [1]): 0.3%

CCOCCCC[C@@H]1[C@H]2CCCN3CCC[C@H](CN1Cc1ccc(Cl)cc1)[C@@H]23
inhibition at 10 µg/mL (HepG2 [1]): 0.2%

COC(=O)CCC[C@@H]1[C@H]2CCCN3CCC[C@@H](CN1Cc1ccc(F)cc1)[C@@H]23
inhibition at 10 µg/mL (HepG2 [1]): 0.8%

OCCCC[C@@H]1[C@H]2CCCN3CCC[C@@H](CN1Cc1ccc(F)cc1)[C@@H]23
inhibition at 10 µg/mL (HepG2 [1]): 0.1%

OCCCC[C@@H]1[C@H]2CCCN3CCC[C@@H](CN1Cc1ccc(Cl)cc1)[C@@H]23
inhibition at 10 µg/mL (HepG2 [1]): 4.9%

O=C(O)CCC[C@@H]1[C@H]2CCCN3CCC[C@H](CN1C(=O)CBr)[C@@H]23
IC50 (HepG2 [10]): 15.4 µg/mL

O=C1CCC[C@@H]2[C@H]3CCCN4CCC[C@H](CN12)[C@@H]34 [SOPHORIDINE]
IC50 (HepG2 [10]): > 20 µg/mL

CC[C@@]1(O)C(=O)OCc2c1cc1n(c2=O)Cc2cc3c(CN(C)C)c(O)ccc3nc2-1 [TOPOTECAN]
IC50 [2]: 0.16 µM | IC50 (HCT-116): 4.32 µM | IC50 (MCF7): 14.3 µM | IC50 (HepG2 [10]): 1.66 µM | IC50 (KB): > 200 µM | IC50 (NCI-H1299): 11 µM | inhibition at 10 µg/mL (HepG2 [1]): 72.6%
